Here are results for 14 molecules from publication PMC12377214 (RSC Advances, 2025).

SMILES strings stand for the structures. Values joined by “and” are separate entries in the source; they are usually repeats but may differ in a detail not shown here. Equal values may be shown once.

One assay relates to A498 (kidney carcinoma). The assay is described as follows: Antiproliferative SRB assay, A-498. In kind it is cell-based, human. The settings on record: for IC50: Homo sapiens, A498, 72 h, read-out: pIC50 A-498 (converted); for Selectivity index (SI) A498: IC50 BALB/3T3 / IC50 A498. In general terms: Sulforhodamine B stains cellular protein and so reports cell mass.
The test system of assay [1] is HepG-2 (hepatocellular carcinoma). Kind of assay: Antiproliferative SRB assay, HepG2. In kind it is cell-based, human. The settings on record: for IC50: Homo sapiens, HepG2, 72 h, read-out: pIC50 HepG2 (converted); for Selectivity index (SI) HepG2: IC50 BALB/3T3 / IC50 HepG2.
Assay [2] relates to MDA-MB-231 (breast adenocarcinoma). The assay is described as follows: Antiproliferative SRB assay, MDA-MB-231. In kind it is cell-based, human. Particulars: for IC50: Homo sapiens, MDA-MB-231, 72 h, read-out: pIC50 MDA-MB-231 (converted); for Selectivity index (SI) MDA-MB-231: IC50 BALB/3T3 / IC50 MDA-MB-231.
The target in the next assay is CDK6/Cyclin D3 (Homo sapiens, UniProt Q00534). The assay is described as follows: In vitro CDK6 inhibitory assay. In kind it is biochemical.
A further assay has as its target VEGFR-2 (Homo sapiens, UniProt P35968). Kind of assay: In vitro VEGFR-2 kinase inhibitory assay. In kind it is biochemical.
For assay [3], the target named is T1, xanthine oxidase (XO) (Homo sapiens, UniProt P47989). The assay is described as follows: Xanthine oxidase inhibition assay. In kind it is biochemical.
The test system of assay [4] is MV4-11 cell line. The assay is described as follows: Antiproliferative MTT assay, MV4-11. In kind it is cell-based. The settings on record: Homo sapiens, MV4-11, read-out: Anti-proliferative IC50 MV4-11. The method in brief: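 MV4-11 cells grown in RPMI 1640 with stable glutamine, 10% FBS, 1.0 mM sodium pyruvate and penicillin/streptomycin at 37 °C, 5% CO2. Seeded at 2000 cells/well, then treated after 24 h with test compound (DMSO stock of 10 mg mL−1 diluted in medium; 0.1–100 μg mL−1) for 72 h. MTT added for 4 h, formazan dissolved in DMF, A570 read. IC50 calculated.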
(Tetrazolium assays rely on reduction of a dye to a coloured formazan, in cell work by metabolically active cells.)

The test system of assay [5] is MV4-11 cell line. The assay is described as follows: Cell cycle analysis. In kind it is cell-based. The settings on record: for Cell percentage SubG1: control 7.12 ± 0.569; for Cell percentage G2/M: control 20.98 ± 0.614; for Cell percentage S: control 24.54 ± 2.475; for Cell percentage G0/G1: control 45.40 ± 3.051.
Assay [6] deals with T1, xanthine oxidase (XO). Kind of assay: Kinetics of xanthine oxidase inhibition. In kind it is biochemical. Particulars: for V max: XO alone 2.25 / 2.21; for K m: XO alone Km 40.
For assay [7], the system named is MV4-11 cell line. Particulars: MV4-11 cancer cell line; cited from earlier work.

Chain of CDK6/Cyclin D3 (Q00534 whole entry): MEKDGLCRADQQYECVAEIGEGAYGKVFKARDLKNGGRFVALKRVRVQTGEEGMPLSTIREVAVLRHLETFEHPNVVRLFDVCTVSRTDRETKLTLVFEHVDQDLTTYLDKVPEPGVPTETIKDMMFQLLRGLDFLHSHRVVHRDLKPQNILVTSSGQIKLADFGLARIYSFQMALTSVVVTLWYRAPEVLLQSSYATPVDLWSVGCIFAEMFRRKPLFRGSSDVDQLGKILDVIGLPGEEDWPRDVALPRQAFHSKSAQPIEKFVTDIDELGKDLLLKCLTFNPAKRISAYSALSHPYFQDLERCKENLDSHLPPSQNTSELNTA
Chain of CDK6/Cyclin D3 (P30281 whole entry partner): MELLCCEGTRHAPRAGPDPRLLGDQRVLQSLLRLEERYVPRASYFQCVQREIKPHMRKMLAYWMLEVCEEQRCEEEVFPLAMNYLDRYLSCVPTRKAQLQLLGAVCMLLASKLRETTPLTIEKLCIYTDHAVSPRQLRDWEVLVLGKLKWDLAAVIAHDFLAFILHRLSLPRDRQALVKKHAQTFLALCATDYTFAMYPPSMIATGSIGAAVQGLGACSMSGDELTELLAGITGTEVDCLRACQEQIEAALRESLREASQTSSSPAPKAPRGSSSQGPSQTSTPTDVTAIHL
Chain of VEGFR-2 (P35968 20-1356): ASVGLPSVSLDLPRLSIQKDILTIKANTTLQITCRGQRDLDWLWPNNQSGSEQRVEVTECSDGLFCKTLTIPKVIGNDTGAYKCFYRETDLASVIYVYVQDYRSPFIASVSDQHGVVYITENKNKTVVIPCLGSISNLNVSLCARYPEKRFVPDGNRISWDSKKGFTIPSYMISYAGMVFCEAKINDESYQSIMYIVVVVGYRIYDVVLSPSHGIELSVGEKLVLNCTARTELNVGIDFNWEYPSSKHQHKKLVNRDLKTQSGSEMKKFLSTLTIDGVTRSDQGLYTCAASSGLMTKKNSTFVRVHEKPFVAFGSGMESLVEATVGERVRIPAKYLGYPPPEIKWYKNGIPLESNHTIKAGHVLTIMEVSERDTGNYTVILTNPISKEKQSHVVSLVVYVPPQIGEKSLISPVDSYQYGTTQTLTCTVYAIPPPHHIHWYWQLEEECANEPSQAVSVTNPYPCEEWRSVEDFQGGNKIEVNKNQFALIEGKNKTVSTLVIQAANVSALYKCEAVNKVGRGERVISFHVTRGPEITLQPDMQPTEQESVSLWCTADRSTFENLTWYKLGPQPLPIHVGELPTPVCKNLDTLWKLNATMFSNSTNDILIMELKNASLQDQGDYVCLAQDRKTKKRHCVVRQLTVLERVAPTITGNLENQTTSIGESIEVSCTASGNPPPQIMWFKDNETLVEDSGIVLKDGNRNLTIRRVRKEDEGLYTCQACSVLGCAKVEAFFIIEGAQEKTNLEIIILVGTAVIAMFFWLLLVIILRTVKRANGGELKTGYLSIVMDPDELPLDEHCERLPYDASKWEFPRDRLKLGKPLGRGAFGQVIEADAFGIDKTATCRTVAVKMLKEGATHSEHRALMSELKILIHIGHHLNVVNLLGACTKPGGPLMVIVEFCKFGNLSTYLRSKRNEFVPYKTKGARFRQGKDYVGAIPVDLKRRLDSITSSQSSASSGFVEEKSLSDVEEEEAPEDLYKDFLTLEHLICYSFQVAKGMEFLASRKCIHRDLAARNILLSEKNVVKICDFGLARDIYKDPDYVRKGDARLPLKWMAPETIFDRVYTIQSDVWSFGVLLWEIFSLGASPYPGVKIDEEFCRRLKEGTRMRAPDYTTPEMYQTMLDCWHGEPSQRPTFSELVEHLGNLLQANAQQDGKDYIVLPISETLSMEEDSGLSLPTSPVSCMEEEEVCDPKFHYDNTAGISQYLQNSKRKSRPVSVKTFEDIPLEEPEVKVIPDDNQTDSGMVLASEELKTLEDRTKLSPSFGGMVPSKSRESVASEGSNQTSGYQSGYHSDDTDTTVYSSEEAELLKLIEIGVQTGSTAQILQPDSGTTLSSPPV
T1 sequence (P47989 whole entry, species assumed): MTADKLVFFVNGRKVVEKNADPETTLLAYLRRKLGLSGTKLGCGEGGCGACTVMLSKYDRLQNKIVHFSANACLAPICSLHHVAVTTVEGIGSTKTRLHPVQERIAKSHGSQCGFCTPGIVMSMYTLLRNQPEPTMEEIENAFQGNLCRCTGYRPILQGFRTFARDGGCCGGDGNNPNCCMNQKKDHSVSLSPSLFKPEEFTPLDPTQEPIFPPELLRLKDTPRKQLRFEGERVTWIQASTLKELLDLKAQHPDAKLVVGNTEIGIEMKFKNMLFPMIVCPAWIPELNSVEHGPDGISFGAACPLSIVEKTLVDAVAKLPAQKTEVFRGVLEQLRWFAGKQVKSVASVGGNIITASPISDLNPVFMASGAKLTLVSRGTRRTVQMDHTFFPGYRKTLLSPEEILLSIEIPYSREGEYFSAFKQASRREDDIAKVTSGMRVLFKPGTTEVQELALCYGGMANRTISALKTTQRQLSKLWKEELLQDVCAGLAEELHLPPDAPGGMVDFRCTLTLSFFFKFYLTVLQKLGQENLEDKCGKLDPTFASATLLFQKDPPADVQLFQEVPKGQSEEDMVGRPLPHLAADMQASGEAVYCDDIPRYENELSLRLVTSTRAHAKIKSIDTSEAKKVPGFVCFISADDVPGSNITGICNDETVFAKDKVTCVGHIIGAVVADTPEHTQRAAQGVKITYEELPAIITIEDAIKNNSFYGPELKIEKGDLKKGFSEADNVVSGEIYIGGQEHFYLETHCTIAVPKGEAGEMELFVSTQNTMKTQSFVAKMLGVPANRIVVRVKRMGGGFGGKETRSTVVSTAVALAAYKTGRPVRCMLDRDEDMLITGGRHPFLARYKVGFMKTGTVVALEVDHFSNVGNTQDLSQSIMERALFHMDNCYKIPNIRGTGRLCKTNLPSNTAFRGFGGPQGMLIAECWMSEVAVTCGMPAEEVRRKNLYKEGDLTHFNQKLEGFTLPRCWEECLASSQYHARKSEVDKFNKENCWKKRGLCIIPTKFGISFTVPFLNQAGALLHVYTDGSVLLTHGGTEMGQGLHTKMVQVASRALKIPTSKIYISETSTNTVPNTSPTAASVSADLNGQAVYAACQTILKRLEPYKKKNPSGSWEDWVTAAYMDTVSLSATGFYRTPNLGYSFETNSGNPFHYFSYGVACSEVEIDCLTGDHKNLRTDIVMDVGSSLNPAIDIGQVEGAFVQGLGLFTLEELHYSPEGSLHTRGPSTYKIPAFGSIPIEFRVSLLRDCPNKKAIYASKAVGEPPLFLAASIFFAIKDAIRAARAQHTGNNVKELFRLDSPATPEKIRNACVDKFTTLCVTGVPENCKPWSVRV

For the molecule `O=C1C(=O)N(CCn2ncc3c(=O)[nH]cnc32)c2ccccc21` [6a, 1-[2-(1,5-Dihydro-4-oxopyrazolo[3,4-d]pyrimidin-1-yl)ethyl] indole-2,3-dione], the IC50 in the assay with A498 (kidney carcinoma) was 58.9 µM; in [1], 151 µM; in assay [2], 91.2 µM; on CDK6/Cyclin D3, 0.603 µM; at VEGFR-2, 0.309 µM; on xanthine oxidase (XO) [3] it was 43.7 ± 5.51 µM.

`O=C1C(=O)N(CCn2ncc3c(=O)[nH]cnc32)c2ccc(Cl)cc21` [6b, 5-Chloro-1-[2-(1,5-dihydro-4-oxopyrazolo[3,4-d]pyrimidin-1-yl)ethyl]indole-2,3-dione]: in the assay on A498 (kidney carcinoma), the IC50 was 16.2 µM and the “Selectivity index (SI) A498” value amounted to 2.03. In addition, in [1], the IC50 was 15.1 µM and the “Selectivity index (SI) HepG2” value worked out at 2.15. Further, in assay [2], the IC50 was 13.2 µM and the “Selectivity index (SI) MDA-MB-231” value is on record as 2.49. Besides, the IC50 in the assay on MV4-11 cell line [4] was found to be 5.85 µM. Besides, in the assay on MV4-11 cell line [5] (MV4-11, 1 μg mL^−1), the “Cell percentage SubG1” value came to 3.48 ± 1.178%, the “Cell percentage G2/M” value was found to be 17.67 ± 1.285%, the “Cell percentage S” value is listed as 27.15 ± 3.651% and the “Cell percentage G0/G1” value came out at 50.37 ± 4.619%.

For `COc1ccc2c(c1)C(=O)C(=O)N2CCn1ncc2c(=O)[nH]cnc21` [6c, 1-[2-(1,5-Dihydro-4-oxopyrazolo[3,4-d]pyrimidin-1-yl)ethyl]5-methoxyindole-2,3-dione], the results for the IC50 (with A498 (kidney carcinoma); in [1]; in [2]) were 30.2 µM, 93.3 µM and 47.9 µM, respectively.

In the case of `O=C1C(=O)N(CCn2ncc3c(=O)[nH]cnc32)c2ccc(F)cc21` [6d, 5-Fluoro-1-[(2-(1,5-dihydro-4-oxopyrazolo[3,4-d]pyrimidin-1-yl)ethyl)]indole-2,3-dione], the IC50 in the assay with A498 (kidney carcinoma) was 38.9 µM; in assay [1], 61.7 µM; in assay [2], 47.9 µM.

Take `Nc1ncnc2c1ncn2CCN1C(=O)C(=O)c2ccccc21` [7a, 1-[2-(6-Amino-9H-purin-9-yl)ethyl]-2,3-dihydro-1H-indole-2,3-dione]: the IC50 in assay [2] is 209 µM.

Turning to `Nc1ncnc2c1ncn2CCN1C(=O)C(=O)c2cc(Cl)ccc21` [7b, 1-[2-(6-Amino-9H-purin-9-yl)ethyl]-5-chloro-2,3-dihydro-1H-indole-2,3-dione], in the assay on A498 (kidney carcinoma), the IC50 is 52.5 µM and the “Selectivity index (SI) A498” value was 1.37. Further, in assay [1], the IC50 was 6.03 µM and the “Selectivity index (SI) HepG2” value is 11.89. For the same molecule, in [2], the IC50 is 19.5 µM and the “Selectivity index (SI) MDA-MB-231” value was 3.64. Besides, the IC50 with MV4-11 cell line [4] was found to be 11.8 µM. The “Increase in S phase relative to control” value in the assay with MV4-11 cell line [5] (MV4-11, 10 μg mL^−1, p < 0.05) was 1.49 fold. Besides, in the assay with MV4-11 cell line [5] (MV4-11, 10 μg mL^−1), the “Cell percentage SubG1” value is 6.15 ± 2.74% and 6.15 ± 2.739%; the “Cell percentage G2/M” value is given as 13.32 ± 2.763%; the “Cell percentage S” value was determined as 36.66 ± 4.326%; the “Cell percentage G0/G1” value is listed as 44.36 ± 4.193%. The IC50 at CDK6/Cyclin D3 is 1.51 µM. Further, the IC50 against VEGFR-2 is 0.513 µM. On xanthine oxidase (XO) [3], this molecule showed an IC50 of 66.1 µM.

Turning to `COc1ccc2c(c1)C(=O)C(=O)N2CCn1cnc2c(N)ncnc21` [7c, 1-[2-(6-Amino-9H-purin-9-yl)ethyl]-2,3-dihydro-5-methoxy-1H-indole-2,3-dione], the IC50 in the assay on A498 (kidney carcinoma) was 182 µM; in assay [1] it was 77.6 µM; in [2], 135 µM.

Regarding `Nc1ncnc2c1ncn2CCN1C(=O)C(=O)c2cc(F)ccc21` [7d, 1-[2-(6-Amino-9H-purin-9-yl)ethyl]-2,3-dihydro-5-fluoro-1H-indole-2,3-dione], the IC50 in the assay on A498 (kidney carcinoma) was 166 µM; in assay [1], 17.4 µM; in assay [2], 83.2 µM.

As for `NC(=S)N/N=C1\C(=O)N(CCn2ncc3c(=O)[nH]cnc32)c2ccc(Cl)cc21` [8b, (2Z)-2-{5-Chloro-2-oxo-1-[2-(4-oxo-1,5-dihydropyrazolo[3,4-d]pyrimidin-1-yl)ethyl]-1,2-dihydro-3H-indol-3-ylidene}hydrazine-1-carbothioamide], the IC50 was 14.1 µM in the assay on A498 (kidney carcinoma); 13.2 µM in [1]; 53.7 µM in assay [2]; 0.0676 µM against CDK6/Cyclin D3; 0.0708 µM on VEGFR-2; 21.9 µM against xanthine oxidase (XO) [3]. Further, the “Selectivity index (SI) A498” value in the assay with A498 (kidney carcinoma) came to 2.45. Also, the “Selectivity index (SI) HepG2” value in [1] is on record as 2.60. Besides, the “Selectivity index (SI) MDA-MB-231” value in assay [2] was determined as 0.63.

With `NC(=S)N/N=C1\C(=O)N(CCn2ncc3c(=O)[nH]cnc32)c2ccc(F)cc21` [8d, (2Z)-2-{5-Fluoro-2-oxo-1-[2-(4-oxo-1,5-dihydropyrazolo[3,4-d]pyrimidin-1-yl)ethyl]-1,2-dihydro-3H-indol-3-ylidene}hydrazine-1-carbothioamide], the IC50 in the assay with A498 (kidney carcinoma) is 105 µM; in assay [1] it was 25.1 µM.

On to `NC(=S)N/N=C1\C(=O)N(CCn2cnc3c(N)ncnc32)c2ccc(F)cc21` [9d, (2Z)-2-{5-Fluoro-2-oxo-1-[2-(6-aminopurine-9-yl)ethyl]-1,2-dihydro-3H-indol-3-ylidene}hydrazine-1-carbothioamide], for which, in assay [1], the IC50 is 56.2 µM.

As for `Oc1ncnc2[nH]ncc12` [Allopurinol], on xanthine oxidase (XO) [6] (Lineweaver–Burk plot), the “Type of XO inhibition” value is “mixed”. The V max at xanthine oxidase (XO) [6] (inhibitor 0.1 μM) amounted to 1.51; at xanthine oxidase (XO) [6] (inhibitor 1 μM), 1.33; at xanthine oxidase (XO) [6] (inhibitor 10 μM), 0.55. For the same molecule, the K m on xanthine oxidase (XO) [6] (inhibitor 0.1 μM) stood at 50; on xanthine oxidase (XO) [6] (inhibitor 1 μM), 64; at xanthine oxidase (XO) [6] (inhibitor 10 μM), 51.

Take `CC(=O)c1c(C)c2cnc(Nc3ccc(N4CCNCC4)cn3)nc2n(C2CCCC2)c1=O` [Palbociclib]: the “Cell cycle arrest phase” value with MV4-11 cell line [7] is given as “cell cycle arrest at the G1 phase”.

As to `CNC(=O)c1cc(Oc2ccc(NC(=O)Nc3ccc(Cl)c(C(F)(F)F)c3)cc2)ccn1` [Sorafenib, reference compound], the IC50 with A498 (kidney carcinoma) is 63.1 µM; in [1], 44.7 µM; in assay [2] it was 81.3 µM.
